According to ChEMBL document CHEMBL4177560, “Functional evaluation of synthetic flavonoids and chalcones for potential antiviral and anticancer properties” (Bioorg Med Chem Lett, 2017):
In brackets after ≈: the same amount, converted by molar mass. Activity calls are given as the source filed them. No cut-off for these calls is given here.

Columns and labels:
[1] = biological target: Serine/threonine-protein kinase mTOR (Homo sapiens) (UniProt P42345); assay: Inhibition of mTOR signaling pathway (unknown origin) in human GS5 cells infected with HCV genotype 1b assessed as reduction in ratio of viral NS3 to cellular GAPDH protein level at 0.5 to 1 uM after 72 hrs by Western blot analysis relative to control; format: cell-based
Procedure, shortened: (§1)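 SGR2a (genotype 2a) or GS5 (genotype 1b) replicon cells were treated for 72 h, either at a single 10 μM dose or at increasing concentrations. Extracted proteins were blotted for NS3 and GAPDH, and blots plus repeats were quantified densitometrically as NS3:GAPDH ratio versus DMSO control (100%).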

[2] = biological target: Serine/threonine-protein kinase mTOR (Homo sapiens) (UniProt P42345); assay: Inhibition of mTOR signaling pathway in human GS5 cells infected with HCV genotype 1b assessed as reduction in ratio of viral NS3 to cellular GAPDH protein level at 10 uM after 72 hrs by Western blot analysis; format: cell-based; procedure, shortened: as §1
[3] = biological target: Serine/threonine-protein kinase mTOR (Homo sapiens) (UniProt P42345); assay: Inhibition of mTOR signaling pathway (unknown origin) in sub-genomic replicon 2A cells assessed as reduction in ratio of viral NS3 to cellular GAPDH protein level at 5 uM after 72 hrs by Western blot analysis relative to control; procedure, shortened: as §1
[4] = system: MDA-MB-231; assay: Inhibition of estradiol-induced proliferation in human MDA-MB-231 cells after 72 hrs by Cell-titer-Glo assay; format: functional, cell-based; conditions: MDA-MB-231, 72 h
[5] = biological target: Serine/threonine-protein kinase mTOR (Homo sapiens) (UniProt P42345); assay: Inhibition of mTOR signaling pathway in human Huh7.5 cells infected with FLAG-tagged HCV genotype 2a JFH-1 assessed as reduction in ratio of viral NS3 to cellular GAPDH protein level up to 50 uM after 72 hrs by Western blot analysis; format: cell-based
Procedure, shortened: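 Huh7.5 cells were infected with genotype 2a JFH1-FLAG and co-treated at up to 50 μM for 72 h. NS3 and GAPDH were read by Western blot, and the NS3:GAPDH ratio was expressed relative to DMSO-treated cells.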

[6] = system: Ishikawa; assay: Inhibition of estradiol-induced proliferation in human Ishikawa cells after 72 hrs by Cell-titer-Glo assay; format: functional, cell-based
[7] = biological target: Serine/threonine-protein kinase mTOR (Homo sapiens) (UniProt P42345); assay: Inhibition of mTOR signaling pathway (unknown origin) in sub-genomic replicon 2A cells assessed as reduction in ratio of viral NS3 to cellular GAPDH protein level at 0.5 to 1 uM after 72 hrs by Western blot analysis relative to control; procedure, shortened: as §1
[8] = biological target: Serine/threonine-protein kinase mTOR (Homo sapiens) (UniProt P42345); assay: Inhibition of mTOR signaling pathway (unknown origin) in sub-genomic replicon 2A cells assessed as reduction in ratio of viral NS3 to cellular GAPDH protein level at 10 uM after 72 hrs by Western blot analysis; procedure, shortened: as §1
[9] = system: MCF7; assay: Inhibition of estradiol-induced proliferation in human MCF7 cells after 72 hrs by Cell-titer-Glo assay; format: functional, cell-based; conditions: MCF7, 72 h
[10] = system: Hepatitis C virus; assay: Antiviral activity against HCV genotype 2a infected in human Huh7.5 cells electroporated with viral RNA assessed as […] reduction in ratio of viral NS3 to cellular GAPDH protein level up to 50 uM after 72 hrs by Western blot analysis; conditions: Hepacivirus hominis
[11] = biological target: Serine/threonine-protein kinase mTOR (Homo sapiens) (UniProt P42345); assay: Inhibition of mTOR signaling pathway (unknown origin) in human GS5 cells infected with HCV genotype 1b assessed as reduction in ratio of viral NS3 to cellular GAPDH protein level at 5 uM after 72 hrs by Western blot analysis relative to control; format: cell-based; procedure, shortened: as §1
[12] = biological target: Serine/threonine-protein kinase mTOR (Homo sapiens) (UniProt P42345); assay: Inhibition of mTOR signaling pathway (unknown origin) in sub-genomic replicon 2A cells assessed as reduction in ratio of phosphorylated rps6 protein level to rps6 protein level after 72 hrs by Western blot analysis
Procedure, shortened: (§2)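 SGR2a replicon cells were incubated with increasing compound concentrations for 72 h. Western blots were run for total rps6, phospho-rps6, phospho-S6K1 and GAPDH, and blots plus repeats were quantified as p-rps6 relative to GAPDH or to total rps6.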

[13] = system: Hepatitis C virus; assay: Antiviral activity against HCV genotype 2a infected in human Huh7.5 cells assessed as reduction in viral RNA level at 0.1 to 10 uM after 72 hrs by qPCR analysis; format: functional, organism-based; conditions: Hepacivirus hominis
[14] = system: Hepatitis C virus; assay: Antiviral activity against HCV genotype 1b infected in human GS5 cells assessed as reduction in viral RNA level at 0.1 to 10 uM after 72 hrs by qPCR analysis; format: functional, organism-based; conditions: Hepacivirus hominis
Procedure, shortened: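 GS5 genotype 1b replicon cells were treated for 72 h across 0.1–10 μM. Total RNA was extracted, and HCV RNA and GAPDH mRNA were quantified by qPCR with HCV-specific primers.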

[15] = biological target: Serine/threonine-protein kinase mTOR (Homo sapiens) (UniProt P42345); assay: Inhibition of mTOR signaling pathway in human Huh7.5 cells assessed as reduction in rps6 protein levels at 0.5 to 10 uM after 72 hrs by Western blot analysis; format: cell-based
Procedure, shortened: (§3)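 Naïve, HCV-free Huh7.5 cells were incubated with increasing compound concentrations. Western blot analysis covered phospho-rps6, total rps6, S6K1 and actin.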

[16] = biological target: Serine/threonine-protein kinase mTOR (Homo sapiens) (UniProt P42345); assay: Inhibition of mTOR signaling pathway (unknown origin) in sub-genomic replicon 2A cells assessed as reduction in ratio of phosphorylated S6K1 protein level at 0.1 uM after 72 hrs by Western blot analysis; procedure, shortened: as §2
[17] = biological target: Serine/threonine-protein kinase mTOR (Homo sapiens) (UniProt P42345); assay: Inhibition of mTOR signaling pathway in human Huh7.5 cells assessed as reduction in S6K1 levels at 0.5 to 10 uM after 72 hrs by Western blot analysis; format: cell-based; procedure, shortened: as §3
[18] = biological target: Serine/threonine-protein kinase mTOR (Homo sapiens) (UniProt P42345); assay: Inhibition of mTOR signaling pathway (unknown origin) in sub-genomic replicon 2A cells assessed as reduction in ratio of phosphorylated rps6 protein level to rps6 protein level at 0.5 to 10 uM after 72 hrs by Western blot analysis relative to control; procedure, shortened: as §2

| Structure (SMILES) | inhibition [2] | inhibition [5] | inhibition [8] | IC50 [9] [µg/mL] | further results |
| --- | --- | --- | --- | --- | --- |
| COc1ccc(C#CC(=O)c2cc(Cl)cc(Cl)c2O)cc1OC | Active | Active | Active | 3.3 (≈ 9.4 µM) | inhibition [1]: inactive; inhibition [3]: Active; IC50 [4]: 1.98 µg/mL (≈ 5.64 µM); IC50 [6]: 5.85 µg/mL (≈ 16.7 µM); inhibition [7]: inactive; Activity [10]: inactive; inhibition [11]: Active |
| COc1cc(-c2oc3c(Cl)cc(Cl)cc3c(=O)c2O)cc(OC)c1OC |  | inactive |  |  |  |
| COc1cc(OC)c(C(=O)C#Cc2cc(OC)c(OC)c(OC)c2)c(O)c1C | Active | Active | Active |  |  |
| COc1ccc(-c2cc(=O)c3cc(Br)cc(Br)c3o2)cc1OC |  | inactive |  |  |  |
| COc1cc(C#CC(=O)c2cc(Cl)cc(Cl)c2O)cc(OC)c1OC | Active | Active | Active |  |  |
| COc1cc(O)c(C(=O)C#Cc2cc(OC)c(OC)c(OC)c2)c(OC)c1 | Active | Active | Active |  | inhibition [12]: Active; inhibition [1]: inactive; inhibition [3]: 50%; inhibition [7]: inactive; Activity [13]: Active; Activity [10]: inactive; Activity [14]: inactive; inhibition [11]: 50% |
| COc1ccc(-c2oc3c(Br)cc(Br)cc3c(=O)c2O)cc1OC |  | inactive |  |  |  |
| COc1cc(-c2cc(=O)c3cc(C)cc([N+](=O)[O-])c3o2)cc(OC)c1OC |  | inactive |  |  |  |
| COc1ccc(-c2oc3c(Cl)cc(Cl)cc3c(=O)c2O)cc1OC |  | inactive |  | > 36.7 | IC50 [4]: > 36.7 µg/mL; IC50 [6]: > 36.7 µg/mL |
| COc1cc(-c2oc3c([N+](=O)[O-])cc(C)cc3c(=O)c2O)cc(OC)c1OC |  | inactive |  |  |  |
| Cl.O=C(c1ccc(OCCN2CCCCC2)cc1)c1c(-c2ccc(O)cc2)sc2cc(O)ccc12 [RALOXIFENE HYDROCHLORIDE] |  |  |  | 0.98 | IC50 [4]: 11.2 µg/mL; IC50 [6]: 10.5 µg/mL |
| COc1cc(-c2cc(=O)c3cc(Cl)cc(Cl)c3o2)cc(OC)c1OC |  | inactive |  |  |  |
| COc1ccc(C#CC(=O)c2cc(C)cc([N+](=O)[O-])c2O)cc1OC | Active | Active | Active | 2.24 (≈ 6.56 µM) | IC50 [4]: 0.99 µg/mL (≈ 2.9 µM); IC50 [6]: 1.43 µg/mL (≈ 4.19 µM); Activity [10]: inactive |
| COc1ccc(-c2cc(=O)c3cc(C)cc([N+](=O)[O-])c3o2)cc1OC |  | inactive |  |  |  |
| COc1ccc(C#CC(=O)c2cc(Br)cc(Br)c2O)cc1OC | Active | Active | Active |  | inhibition [1]: inactive; inhibition [3]: 50%; inhibition [7]: inactive; inhibition [15]: Active; inhibition [16]: Active; Activity [13]: Active; inhibition [17]: Active; Activity [10]: inactive; inhibition [18]: 50%; inhibition [11]: 50% |
| CCCCCc1c(OC)cc(OC)c(C(=O)C#Cc2cc(OC)c(OC)c(OC)c2)c1O | Active | inactive | Active |  |  |
| COc1cc(-c2oc3c(Br)cc(Br)cc3c(=O)c2O)cc(OC)c1OC |  | inactive |  |  |  |
| CC/C(=C(\c1ccc(O)cc1)c1ccc(OCCN(C)C)cc1)c1ccccc1 [AFIMOXIFENE] |  |  |  | 0.95 (≈ 2.45 µM) |  |
| COc1ccc(-c2oc3c([N+](=O)[O-])cc(C)cc3c(=O)c2O)cc1OC |  | inactive |  | > 35.7 | IC50 [4]: > 35.7 µg/mL; IC50 [6]: > 35.7 µg/mL |
